≈ marks a conversion by molar mass, not a printed value. Calls of active or inactive are those of the source. No cut-off for these calls is given here.
Assays:
Plasmodium falciparum [1] = assay: Antiplasmodial activity against multidrug resistant Plasmodium falciparum Cam3.1 incubated for 48 hrs by SYBR staining based fluorometer assay; type: functional, organism-based; conditions: Cam3.1, 48 h
Plasmodium falciparum [2] = assay: Antiplasmodial activity against N-(2,6-difluorophenyl)-2-(6-(5-methyl-1,3,4-oxadiazol-2-yl)-1H-indol-1-yl)acetamide-resistant Plasmodium falciparum Dd2 harboring plasmodium falciparum ATP4 D425E mutant by SYBR green staining based analysis; type: functional, organism-based
[3] = Lipophilicity, logD of compound at pH 7.4 by shake-flask method; type: physicochemical; conditions: buffer
Plasmodium falciparum [4] = assay: Antiplasmodial activity against multidrug-resistant Plasmodium falciparum Dd2 harboring plasmodium falciparum ATP4 G358S mutant by SYBR green staining based analysis; type: functional, organism-based
[5] = Aqueous solubility in PBS buffer at pH 7.4; type: physicochemical
Plasmodium falciparum [6] = assay: Antiplasmodial activity against asexual Plasmodium falciparum 3D7 infected in human […] cells assessed as reduction in parasite growth measured for 72 hrs by LDH assay; type: functional, organism-based; conditions: 3D7, 72 h
Plasmodium falciparum [7] = assay: Antiplasmodial activity against N-(2,6-difluorophenyl)-2-(6-(5-methyl-1,3,4-oxadiazol-2-yl)-1H-indol-1-yl)acetamide-resistant Plasmodium falciparum Dd2 harboring plasmodium falciparum ATP4 F156L mutant by SYBR green staining based analysis; type: functional, organism-based
Plasmodium falciparum [8] = assay: Antiplasmodial activity against multi-drug resistant Plasmodium falciparum Dd2; type: functional, organism-based
Plasmodium falciparum [9] = assay: Antimalarial activity against trophozoite stage Plasmodium falciparum 3D7 at 10 times EC50 incubated for 48 hrs by SYBR Green dye based analysis; type: functional, organism-based
Plasmodium falciparum [10] = assay: Antiplasmodial activity against multidrug resistant Plasmodium falciparum 7G8 incubated for 48 hrs by SYBR staining based fluorometer assay; type: functional, organism-based; conditions: 7G8, 48 h
[11] = target: T1, P-type sodium-transporting ATPase4 (Plasmodium falciparum (isolate 3D7), UniProt A0A143ZZK9); assay: Inhibition of Plasmodium falciparum 3D7 ATP4
T1 sequence (A0A143ZZK9 whole entry): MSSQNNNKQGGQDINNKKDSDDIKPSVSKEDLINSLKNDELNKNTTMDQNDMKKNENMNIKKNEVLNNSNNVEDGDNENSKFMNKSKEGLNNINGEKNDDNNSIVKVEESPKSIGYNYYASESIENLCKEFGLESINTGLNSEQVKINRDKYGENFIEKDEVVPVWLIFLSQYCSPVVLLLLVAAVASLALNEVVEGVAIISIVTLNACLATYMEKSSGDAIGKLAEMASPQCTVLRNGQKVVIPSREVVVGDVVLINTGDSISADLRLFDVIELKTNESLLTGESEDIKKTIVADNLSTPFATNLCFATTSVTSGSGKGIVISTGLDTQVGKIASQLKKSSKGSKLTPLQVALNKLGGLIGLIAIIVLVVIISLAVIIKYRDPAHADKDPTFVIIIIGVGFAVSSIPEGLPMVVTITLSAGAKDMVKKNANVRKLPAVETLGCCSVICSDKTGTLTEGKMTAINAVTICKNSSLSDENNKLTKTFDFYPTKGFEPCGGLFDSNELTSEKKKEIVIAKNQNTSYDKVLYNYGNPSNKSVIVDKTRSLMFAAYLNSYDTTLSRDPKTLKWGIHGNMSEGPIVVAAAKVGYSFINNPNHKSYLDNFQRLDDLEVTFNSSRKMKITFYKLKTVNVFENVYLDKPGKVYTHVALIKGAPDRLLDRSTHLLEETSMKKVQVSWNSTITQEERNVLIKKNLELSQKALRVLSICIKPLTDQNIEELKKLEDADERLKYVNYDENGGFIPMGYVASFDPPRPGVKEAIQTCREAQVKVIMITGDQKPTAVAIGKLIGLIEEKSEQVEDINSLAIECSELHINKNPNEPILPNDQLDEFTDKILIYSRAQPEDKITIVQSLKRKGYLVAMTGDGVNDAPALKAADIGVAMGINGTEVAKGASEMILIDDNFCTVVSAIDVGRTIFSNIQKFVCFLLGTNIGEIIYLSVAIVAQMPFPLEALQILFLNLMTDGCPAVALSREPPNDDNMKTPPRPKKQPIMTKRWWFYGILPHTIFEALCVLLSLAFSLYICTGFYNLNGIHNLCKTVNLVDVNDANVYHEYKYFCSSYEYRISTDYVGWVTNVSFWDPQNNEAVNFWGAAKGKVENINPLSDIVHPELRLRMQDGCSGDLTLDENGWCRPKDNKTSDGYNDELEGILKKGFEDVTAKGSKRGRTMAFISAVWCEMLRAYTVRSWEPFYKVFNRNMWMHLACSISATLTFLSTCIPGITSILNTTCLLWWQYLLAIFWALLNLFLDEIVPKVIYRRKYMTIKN

HepG2 [12] = assay: (§1) Cytotoxicity against human HepG2 cells assessed as inhibition of cell growth incubated for 48 hrs by celltiterglo assay; type: toxicity, cell-based; conditions: hepg2, 48 h
Plasmodium knowlesi = assay: Antiplasmodial activity against wild type Plasmodium knowlesi YH1 incubated for 30 hrs by SYBR staining based flow cytometry assay; type: functional, organism-based; conditions: YH1, 30 h
Plasmodium falciparum [13] = assay: Antiplasmodial activity against wild type Plasmodium falciparum 3D7 incubated for 48 hrs; type: functional, organism-based; conditions: 3D7, 48 h
[14] = target: T2, P-type sodium-transporting ATPase4 (Plasmodium falciparum (isolate 3D7)) (UniProt A0A143ZZK9); assay: Inhibition of Plasmodium falciparum 3D7 ATP4 assessed as reduction in Na+-ATPase activity at 2 uM incubated for 10 mins under high [Na+] condition in absence of KAE609
T2 sequence (whole entry): T1 sequence (A0A143ZZK9 whole entry)

Plasmodium falciparum [15] = assay: Antiplasmodial activity against N-(2,6-difluorophenyl)-2-(6-(5-methyl-1,3,4-oxadiazol-2-yl)-1H-indol-1-yl)acetamide-resistant Plasmodium falciparum Dd2 harbouring ATP4 genome with 2.8 fold CNV by SYBR green staining based analysis; type: functional, organism-based
Plasmodium falciparum [16] = assay: Antiplasmodial activity against Plasmodium falciparum 3D7 infected in human […] cells incubated for 72 hrs; type: functional, organism-based; conditions: 3D7, 72 h
Plasmodium falciparum [17] = assay: Antiplasmodial activity against multidrug resistant Plasmodium falciparum W2mef incubated for 48 hrs by SYBR staining based fluorometer assay; type: functional, organism-based
[18] = Metabolic stability in human liver microsome assessed as intrinsic clearance; type: ADME; conditions: microsomes
[19] = Metabolic stability in rat hepatocyte […] assessed as intrinsic clearance measured per 10^6 cells; type: ADME, cell-based; conditions: hepatocytes
Plasmodium falciparum [20] = assay: Antiplasmodial activity against multidrug-resistant Plasmodium falciparum Dd2 harboring plasmodium falciparum ATP4 I398F/P990R/D1247Y mutant by SYBR green staining based analysis; type: functional, organism-based
Plasmodium falciparum [21] = assay: Antimalarial activity against Plasmodium falciparum NF54 infected assessed as inhibition of female gamete formation incubated for 48 hrs by automated bright field microscopic analysis; type: functional, organism-based; conditions: NF54, 48 h
Plasmodium falciparum [22] = assay: Antiplasmodial activity against Plasmodium falciparum 3D7 infected in RBC assessed as reduction in deoxythymidine diphosphate level at 5 nM incubated for 5 hrs by LC-MS analysis; type: functional, organism-based
Plasmodium falciparum [23] = assay: Antimalarial activity against Plasmodium falciparum NF54 infected assessed as inhibition of male gamete formation incubated for 48 hrs by automated bright field microscopic analysis; type: functional, organism-based; conditions: NF54, 48 h
Plasmodium falciparum [24] = assay: Antiplasmodial activity against Plasmodium falciparum 3D7 infected in RBC assessed as reduction in deoxythymidine triphosphate level at 5 nM incubated for 5 hrs by LC-MS analysis; type: functional, organism-based
Plasmodium falciparum [25] = assay: Antiplasmodial activity against Plasmodium falciparum 3D7 infected in RBC assessed as reduction in nucleotide level at 5 nM incubated for 5 hrs by LC-MS analysis; type: functional, organism-based
Plasmodium falciparum [26] = assay: Antiplasmodial activity against Plasmodium falciparum 3D7 infected in RBC assessed as reduction in deoxycytidine monophosphate level at 5 nM incubated for 5 hrs by LC-MS analysis; type: functional, organism-based
[27] = Metabolic stability in mouse liver microsome assessed as intrinsic clearance; type: ADME; conditions: microsomes
Plasmodium falciparum [28] = assay: Antiplasmodial activity against Plasmodium falciparum 3D7 infected in RBC assessed as reduction in pyrimidine-deoxyribonucleotides level at 5 nM incubated for 5 hrs by LC-MS analysis; type: functional, organism-based
[29] = as §1; type: toxicity, cell-based; conditions: HepG2 cells
Plasmodium falciparum [30] = assay: Antiplasmodial activity against W454-resistant population 3 Plasmodium falciparum 3D7 harboring Plasmodium falciparum ATP4 L928F mutant by LDH assay; type: functional, organism-based
HepG2 [31] = assay: Cytotoxicity against human HepG2 cells; type: functional
Plasmodium falciparum [32] = assay: Antiplasmodial activity against W454-resistant population 1 Plasmodium falciparum 3D7 harboring Plasmodium falciparum ATP4 L928F mutant by LDH assay; type: functional, organism-based
Plasmodium falciparum [33] = assay: Antiplasmodial activity against W454-resistant population 2 Plasmodium falciparum 3D7 harboring Plasmodium falciparum ATP4 L928F mutant by LDH assay; type: functional, organism-based
Plasmodium falciparum [34] = assay: Antimalarial activity against trophozoite stage Plasmodium falciparum 3D7 assessed as reduction in parasitemia at 10 times EC50 incubated for 24 hrs by SYBR Green dye based analysis; type: functional, organism-based
[35] = target: T1, P-type sodium-transporting ATPase4; assay: Inhibition of Plasmodium falciparum 3D7 ATP4 assessed as increase in Na+ concentration in parasite cytosol measured for 60 mins; type: subcellular
[36] = target: T2, P-type sodium-transporting ATPase4 (Plasmodium falciparum (isolate 3D7)); assay: Inhibition of Plasmodium falciparum 3D7 ATP4 assessed as increase in Na+ concentration in parasite cytosol upto 1000 nM measured for 60 mins; type: subcellular
Plasmodium falciparum [37] = assay: Antimalarial activity against synchronized-ring stage Plasmodium falciparum 3D7 assessed as reduction in parasitemia at 10 times EC50 measured at 72 hrs post-treatment by LDH assay; type: functional, organism-based
In short: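 Parasite reduction ratio assay in P. falciparum 3D7 with an LDH read-out. Means and SDs were taken from three replicate experiments.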

Plasmodium falciparum [38] = assay: Antiplasmodial activity against N-(2,6-difluorophenyl)-2-(6-(5-methyl-1,3,4-oxadiazol-2-yl)-1H-indol-1-yl)acetamide-resistant Plasmodium falciparum Dd2 harboring plasmodium falciparum ATP4 D425E mutant; type: functional, organism-based
Plasmodium falciparum [39] = assay: Antiplasmodial activity against N-(2,6-difluorophenyl)-2-(6-(5-methyl-1,3,4-oxadiazol-2-yl)-1H-indol-1-yl)acetamide-resistant Plasmodium falciparum Dd2 harbouring ATP4 genome with 2.8 fold CNV; type: functional, organism-based
Plasmodium falciparum [40] = assay: Antiplasmodial activity against N-(2,6-difluorophenyl)-2-(6-(5-methyl-1,3,4-oxadiazol-2-yl)-1H-indol-1-yl)acetamide-resistant Plasmodium falciparum Dd2 harboring plasmodium falciparum ATP4 F156L mutant; type: functional, organism-based
Plasmodium falciparum [41] = assay: Antiplasmodial activity against multidrug-resistant Plasmodium falciparum Dd2 harboring plasmodium falciparum ATP4 G358S mutant; type: functional, organism-based
Plasmodium falciparum [42] = assay: Antiplasmodial activity against Plasmodium falciparum 3D7; type: functional, organism-based
Plasmodium falciparum [43] = assay: Antiplasmodial activity against multidrug-resistant Plasmodium falciparum Dd2 harboring plasmodium falciparum ATP4 I398F/P990R/D1247Y mutant; type: functional, organism-based

Compound	EC50 (Plasmodium falciparum [1]) [nM]	EC50 (Plasmodium falciparum [2]) [nM]	logD [3]	EC50 (Plasmodium falciparum [4]) [nM]	solubility kinetic [5] [µM]	EC50 (Plasmodium falciparum [6]) [nM]	EC50 (Plasmodium falciparum [8]) [nM]	Activity (Plasmodium falciparum [9])	EC50 (Plasmodium falciparum [10]) [nM]	CC50 (HepG2 [12]) [nM]	EC50 (Plasmodium knowlesi) [nM]	EC50 (Plasmodium falciparum [13]) [nM]	EC50 (Plasmodium falciparum [15]) [nM]	EC50 (Plasmodium falciparum [16]) [nM]	EC50 (Plasmodium falciparum [17]) [nM]	intrinsic clearance (CLint) [18] [µL/min/mg]	intrinsic clearance (CLint) [19] [uL/min/10^6 cells]	EC50 (Plasmodium falciparum [20]) [nM]	EC50 (Plasmodium falciparum [21]) [nM]	EC50 (Plasmodium falciparum [23]) [nM]	further results
Cn1cc(-c2ccc3ccn(CC(=O)Nc4ccccc4Cl)c3c2)cn1	476	892	3.6	1650	4.1 (≈ 1.5 µg/mL)	593	385	Active	526	> 40000	661	236	1160	409	279	> 462	91	2510	–	–	EC50 (Plasmodium falciparum [7]): 803 nM; IC50 [11]: 790 nM; inhibition [14]: Active
COc1cc(NC(=O)Cn2ccc3ccc(-c4nnc(C)o4)cc32)cc(OC)c1OC	124	–	2.7	–	5.1 (≈ 2.15 µg/mL)	200	99	–	165	> 40000	195	73	–	–	77	42	8.9	–	3400	1500	Activity (Plasmodium falciparum [22]): inactive; Activity (Plasmodium falciparum [24]): inactive; Activity (Plasmodium falciparum [25]): inactive; Activity (Plasmodium falciparum [26]): inactive; intrinsic clearance (CLint) [27]: 69 µL/min/mg; Activity (Plasmodium falciparum [28]): inactive
Cc1nc(-c2ccc3ccn(CC(=O)Nc4ccccc4Cl)c3c2)no1	–	–	–	–	–	955	–	–	–	–	–	–	–	–	–	–	–	–	–	–	CC50 at 48 h [29]: > 40000 nM
CCc1nnc(-c2ccc3ccn(CC(=O)Nc4cc(OC)c(OC)c(OC)c4)c3c2)o1	381	241	–	1370	–	–	320	Active	–	–	431	–	290	123	272	–	–	238	7200	7400	EC50 (Plasmodium falciparum [30]): 1800 nM; CC50 (HepG2 [31]): > 40000 nM; EC50 (Plasmodium falciparum [32]): 1940 nM; EC50 (Plasmodium falciparum [33]): 1990 nM; Activity (Plasmodium falciparum [34]): Active; IC50 [35]: ~400 nM; inhibition [36]: Active; Activity (Plasmodium falciparum [37]): Active
Cc1nnc(-c2ccc3ccn(CC(=O)Nc4ccc(F)cc4F)c3c2)o1	–	–	–	–	–	4250	–	–	–	> 40000	–	–	–	–	–	–	–	–	–	–	EC50 (Plasmodium falciparum [38]): 30 nM; EC50 (Plasmodium falciparum [39]): 30 nM; EC50 (Plasmodium falciparum [40]): 25 nM; EC50 (Plasmodium falciparum [41]): 28 nM; EC50 (Plasmodium falciparum [42]): 16 nM; EC50 (Plasmodium falciparum [43]): 142 nM

From ChEMBL document CHEMBL6115053, “Optimization and Characterization of N-Acetamide Indoles as Antimalarials That Target PfATP4” (J Med Chem, 2025)
